Measured values reported in ChEMBL document CHEMBL2062414, “Selected chromone derivatives as inhibitors of monoamine oxidase” (Bioorg Med Chem Lett, 2012).

Columns and labels:
Homo sapiens = species: Homo sapiens; assay: Selectivity ratio of IC50 for recombinant human MAO-A to IC50 for recombinant human MAO-B
Procedure, shortened: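 This is a selectivity index for MAO-B, computed as IC50(MAO-A)/IC50(MAO-B). Both IC50s were measured fluorometrically on recombinant human enzymes as kynuramine conversion to 4-hydroxyquinoline, in triplicate.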

[1] = biological target: T1, Amine oxidase [flavin-containing] A (Homo sapiens, UniProt P21397); assay: Inhibition of recombinant human MAO-A assessed as inhibition of kynuramine to 4-hydroxyquinoline conversion after 20 mins by fluorometry
T1 sequence (P21397 whole entry): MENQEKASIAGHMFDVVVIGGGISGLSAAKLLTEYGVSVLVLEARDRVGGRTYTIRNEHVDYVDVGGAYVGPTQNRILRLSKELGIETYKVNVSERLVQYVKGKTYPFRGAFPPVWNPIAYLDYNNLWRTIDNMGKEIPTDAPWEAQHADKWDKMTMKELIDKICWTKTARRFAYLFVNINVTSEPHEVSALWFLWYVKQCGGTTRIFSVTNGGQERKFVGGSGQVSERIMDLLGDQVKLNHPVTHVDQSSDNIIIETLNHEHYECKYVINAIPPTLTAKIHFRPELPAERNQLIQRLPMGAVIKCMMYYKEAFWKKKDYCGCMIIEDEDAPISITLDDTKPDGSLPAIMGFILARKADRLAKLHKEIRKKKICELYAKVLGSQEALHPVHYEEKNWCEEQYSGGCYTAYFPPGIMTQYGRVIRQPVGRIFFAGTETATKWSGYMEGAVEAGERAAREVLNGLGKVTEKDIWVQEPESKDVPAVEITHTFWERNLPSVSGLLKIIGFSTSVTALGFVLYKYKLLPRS
Procedure, shortened: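 Recombinant human MAO-A was incubated with the mixed MAO-A/B substrate kynuramine. Activity was read fluorometrically as formation of 4-hydroxyquinoline. IC50 values are given as mean ± SD of triplicate determinations.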

[2] = biological target: T2, Amine oxidase [flavin-containing] B (Homo sapiens, UniProt P27338); assay: Inhibition of recombinant human MAO-B assessed as inhibition of kynuramine to 4-hydroxyquinoline conversion after 20 mins by fluorometry
T2 sequence (P27338 whole entry): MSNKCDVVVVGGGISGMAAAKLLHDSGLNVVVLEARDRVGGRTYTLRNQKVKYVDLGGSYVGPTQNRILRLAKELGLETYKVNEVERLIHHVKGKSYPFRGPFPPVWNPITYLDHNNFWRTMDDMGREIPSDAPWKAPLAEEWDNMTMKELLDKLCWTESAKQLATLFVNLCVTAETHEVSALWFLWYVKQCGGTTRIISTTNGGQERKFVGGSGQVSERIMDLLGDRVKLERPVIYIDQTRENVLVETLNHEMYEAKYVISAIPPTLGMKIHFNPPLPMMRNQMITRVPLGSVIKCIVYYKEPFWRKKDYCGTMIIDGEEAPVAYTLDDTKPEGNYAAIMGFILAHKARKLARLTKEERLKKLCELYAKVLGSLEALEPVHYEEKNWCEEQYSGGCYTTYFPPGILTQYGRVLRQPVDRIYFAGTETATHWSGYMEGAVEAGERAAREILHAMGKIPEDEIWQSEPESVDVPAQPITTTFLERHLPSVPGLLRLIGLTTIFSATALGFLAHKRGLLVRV

[3] = biological target: T2, Amine oxidase [flavin-containing] B; assay: Reversible inhibition of recombinant human MAO-B assessed as recovered enzyme activity measuring residual rate of 4-hydroxyquinoline formation at 10 times IC50 preincubated for 30 mins followed by dilution to 0.1 time IC50 measured after 20 mins

Structure (SMILES)	Ratio IC50 (Homo sapiens)	IC50 [1]	IC50 [2]	Activity [3]
O=c1ccoc2cccc(OCc3ccccc3)c12	18	143 µM	8.03 µM	–
O=Cc1coc2ccc(OCc3cccc(Br)c3)cc2c1=O	595	2.2 µM	0.0037 µM	–
COC(=O)c1coc2ccc(OCc3cccc(Br)c3)cc2c1=O	83	6.46 µM	0.0774 µM	–
O=Cc1coc2ccccc2c1=O	1	28.9 µM	23.5 µM	–
O=C(O)c1coc2ccc(OCc3cccc(Br)c3)cc2c1=O	371	1.04 µM	0.0028 µM	68%
O=c1ccoc2ccccc12 [CHROMONE]	1	39.9 µM	54.9 µM	–
CC(=O)c1cc(OCc2cccc(Br)c2)ccc1O	34	–	–	–
CC(=O)c1ccc(OCc2cccc(Br)c2)cc1O	3950	–	–	68%

Continued, values first:

Ratio IC50 (Homo sapiens)	IC50 [1]	IC50 [2]	Activity [3]	Structure (SMILES)
12	52.9 µM	4.34 µM	–	O=c1ccoc2cccc(OCc3ccc(Br)cc3)c12
17	–	–	–	CC(=O)c1c(O)cccc1OCc1cccc(Br)c1
53	–	–	–	CC(=O)c1c(O)cccc1OCc1ccc(Br)cc1
569	–	–	–	CC(=O)c1ccc(OCc2ccc(Br)cc2)cc1O
1.4	60.6 µM	44.8 µM	–	O=C1CC(O)Oc2cccc(OCc3ccc(Br)cc3)c21 (centres undefined)
–	1.53 µM	–	68%	O=C1CC(O)Oc2ccc(OCc3cccc(Br)c3)cc21 (centres undefined)
17	–	–	–	CC(=O)c1cc(OCc2ccc(Br)cc2)ccc1O
